B1: tRNA (parent)
chain: GUUCCGUUGGCGUAAUGGUAACGCGUCUCCCUCCUAAGGAGAAGACUGCGGGUUCGAGUCCCGUACGGAACG

Variants of: B1
Assay: yeast fitness, log relative to wild type (ln ratio); higher = fitter; tRNA-Arg(CCU), competitive growth, 37 C, 1 M NaCl
Outline: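 In BY4742 missing the chromosomal gene, a combinatorial tRNA-Arg(CCU) variant library was maintained on a HIS3 centromeric plasmid. Selection ran ~6.5 generations (~26.5 h) in SC-HIS 1M NaCl at 37 °C, following 4 generations in SC-HIS at 30 °C, with three outputs per input and variant counts by 125 bp paired-end Illumina sequencing. Fitness is the natural log of a genotype's generations relative to the wild type's, with generations taken as inverse-variance-weighted, OD-scaled log2 output/input frequency.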

Going from ACUCCAUUGGCGUAAUGGUAACGCGUCUCCCUCCUAAGGAGACGAUUGCGGGUUCGAGUCCCGUAUGGGGUG [G1A U2C G6A A43C C46U C66U A69G A70G C71U] to ACUCCAUUGGCGUAAUGGUAACGCGUCUCCCUCCUAAGGAGAAGACUGCGGGUUCGAGUCCCGUACGGAUUG [G1A U2C G6A A70U C71U], the “yeast fitness (ln)” value falls from -0.0138 to -0.126.

Going from ACUCCAUUGGCGUAAUGGUAACGCGUCUCCCUCCUAAGGAGACGAUUGCGGGUUCGAGUCCCGUACGGAGCG [G1A U2C G6A A43C C46U A70G] to ACUCCAUUGGCGUAAUGGUAACGCGUCUCCCUCCUAAGGAGACGAUUGCGGGUUCGAGUCCCGUACGGAUCG [G1A U2C G6A A43C C46U A70U], the “yeast fitness (ln)” value rises from -0.0508 to -0.034.

Compared with ACUCCAUUGGCGUAAUGGUAACGCGUCUCCCUCCUAAGGAGAAGACUGCGGGUUCGAGUCCCGUACGGAGUG [G1A U2C G6A A70G C71U], ACUCCAUUGGCGUAAUGGUAACGCGUCUCCCUCCUAAGGAGACGAUUGCGGGUUCGAGUCCCGUACGGAUUG [G1A U2C G6A A43C C46U A70U C71U] is lower in “yeast fitness (ln)” value: -0.0357 for the first, -0.0375 for the second.

Going from ACUCCAUUGGCGUAAUGGUAACGCGUCUCCCUCCUAAGGAGAAGACUGCGGGUUCGAGUCCCGUACGGAUCG [G1A U2C G6A A70U] to ACUCCAUUGGCGUAAUGGUAACGCGUCUCCCUCCUAAGGAGAAGACUGCGGGUUCGAGUCCCGUACGGAGCG [G1A U2C G6A A70G], the “yeast fitness (ln)” value falls from -0.0459 to -0.0946.

First: ACUCCAUUGGCGUAAUGGUAACGCGUCUCCCUCCUAAGGAGACGAUUGCGGGUUCGAGUCCCGUAUGGAUUG [G1A U2C G6A A43C C46U C66U A70U C71U]
Second: ACUCCAUUGGCGUAAUGGUAACGCGUUUCCCUCCUAAGGAGACGACUGCGGGUUCGAGUCCCGUACGGAUUG [G1A U2C G6A C27U A43C A70U C71U]
The “yeast fitness (ln)” value of the first is lower: -0.402 for the first, -0.186 for the second.

First: ACUCCAUUGGCGUAAUGGUAACGCGUCUCCCUCCUAAGGAGACGAUUGCGGGUUCGAGUCCCGUACGGAAUG [G1A U2C G6A A43C C46U C71U]
Second: ACUCCAUUGGCGUAAUGGUAACGCGUCUCCCUCCUAAGGAGACGACUGCGGGUUCGAGUCCCGUAUGGAUUG [G1A U2C G6A A43C C66U A70U C71U]
The “yeast fitness (ln)” value of the first is higher: -0.0914 for the first, -0.301 for the second.

Compared with ACUCCAUUGGCGUAAUGGUAACGCGUCUCCCUCCUAAGGAGACGAUUGCGGGUUCGAGUCCCGUACGGAACG [G1A U2C G6A A43C C46U], ACUCCAUUGGCGUAAUGGUAACGCGUCUCCCUCCUAAGGAGACGAUUGCGGGUUCGAGUCCCGUAUGGAGCG [G1A U2C G6A A43C C46U C66U A70G] is lower in “yeast fitness (ln)” value: 0.0217 for the first, -0.0356 for the second.

Compared with ACUCCAUUGGCGUAAUGGUAACGCGUCUCCCUCCUAAGGAGACGAUUGCGGGUUCGAGUCCCGUAUGGAUCG [G1A U2C G6A A43C C46U C66U A70U], ACUCCAUUGGCGUAAUGGUAACGCGUCUCCCUCCUAAGGAGACGAUUGCGGGUUCGAGUCCCGUAUGGAGUG [G1A U2C G6A A43C C46U C66U A70G C71U] is higher in “yeast fitness (ln)” value: -0.0467 for the first, -0.015 for the second.

Compared with ACUCCAUUGGCGUAAUGGUAACGCGUCUCCCUCCUAAGGAGACGAUUGCGGGUUCGAGUCCCGUAUGGAACG [G1A U2C G6A A43C C46U C66U], ACUCCAUUGGCGUAAUGGUAACGCGUCUCCCUCCUAAGGAGAAGACUGCGGGUUCGAGUCCCGUACGGGGUG [G1A U2C G6A A69G A70G C71U] is lower in “yeast fitness (ln)” value: -0.085 for the first, -0.187 for the second.

First: ACUCCAUUGGCGUAAUGGUAACGCGUUUCCCUCCUAAGGAGAAGACUGCGGGUUCGAGUCCCGUACGGAACG [G1A U2C G6A C27U]
Second: ACUCCAUUGGCGUAAUGGUAACGCGUCUCCCUCCUAAGGAGACGAUUGCGGGUUCGAGUCCCGUAUGGAAUG [G1A U2C G6A A43C C46U C66U C71U]
The “yeast fitness (ln)” value of the first is higher: -0.0466 for the first, -0.246 for the second.

Going from ACUCCAUUGGCGUAAUGGUAACGCGUUUCCCUCCUAAGGAGACGAUUGCGGGUUCGAGUCCCGUACGGAACG [G1A U2C G6A C27U A43C C46U] to ACUCCAUUGGCGUAAUGGUAACGCGUCUCCCUCCUAAGGAGACGACUGCGGGUUCGAGUCCCGUAUGGAGUG [G1A U2C G6A A43C C66U A70G C71U], the “yeast fitness (ln)” value rises from -0.0401 to -0.00743.

First: ACUCCAUUGGCGUAAUGGUAACGCGUCUCCCUCCUAAGGAGACGACUGCGGGUUCGAGUCCCGUAUGGGGUG [G1A U2C G6A A43C C66U A69G A70G C71U]
Second: ACUCCAUUGGCGUAAUGGUAACGCGUUUCCCUCCUAAGGAGACGACUGCGGGUUCGAGUCCCGUACGGAACG [G1A U2C G6A C27U A43C]
The “yeast fitness (ln)” value of the first is higher: -0.0387 for the first, -0.0863 for the second.

Compared with ACUCCAUUGGCGUAAUGGUAACGCGUCUCCCUCCUAAGGAGACGAUUGCGGGUUCGAGUCCCGUACGGGGUG [G1A U2C G6A A43C C46U A69G A70G C71U], ACUCCAUUGGCGUAAUGGUAACGCGUUUCCCUCCUAAGGAGACGACUGCGGGUUCGAGUCCCGUACGGAUCG [G1A U2C G6A C27U A43C A70U] is higher in “yeast fitness (ln)” value: -0.119 for the first, -0.0697 for the second.

First: ACUCCAUUGGCGUAAUGGUAACGCGUCUCCCUCCUAAGGAGACGACUGCGGGUUCGAGUCCCGUACGGAUUG [G1A U2C G6A A43C A70U C71U]
Second: ACUCCAUUGGCGUAAUGGUAACGCGUCUCCCUCCUAAGGAGACGACUGCGGGUUCGAGUCCCGUAUGGAGCG [G1A U2C G6A A43C C66U A70G]
The “yeast fitness (ln)” value of the first is higher: -0.088 for the first, -0.12 for the second.

Compared with ACUCCAUUGGCGUAAUGGUAACGCGUCUCCCUCCUAAGGAGACGACUGCGGGUUCGAGUCCCGUAUGGAUCG [G1A U2C G6A A43C C66U A70U], ACUCCAUUGGCGUAAUGGUAACGCGUCUCCCUCCUAAGGAGACGAUUGCGGGUUCGAGUCCCGUACGGGGCG [G1A U2C G6A A43C C46U A69G A70G] is lower in “yeast fitness (ln)” value: -0.083 for the first, -0.191 for the second.

Compared with ACUCCAUUGGCGUAAUGGUAACGCGUCUCCCUCCUAAGGAGACGAUUGCGGGUUCGAGUCCCGUACGGGUCG [G1A U2C G6A A43C C46U A69G A70U], ACUCCAUUGGCGUAAUGGUAACGCGUCUCCCUCCUAAGGAGACGACUGCGGGUUCGAGUCCCGUAUGGGUCG [G1A U2C G6A A43C C66U A69G A70U] is lower in “yeast fitness (ln)” value: -0.0463 for the first, -0.275 for the second.

Compared with ACUCCAUUGGCGUAAUGGUAACGCGUCUCCCUCCUAAGGAGACGACUGCGGGUUCGAGUCCCGUAUGGGGCG [G1A U2C G6A A43C C66U A69G A70G], ACUCCAUUGGCGUAAUGGUAACGCGUCUCCCUCCUAAGGAGACGAUUGCGGGUUCGAGUCCCGUACGGAGUG [G1A U2C G6A A43C C46U A70G C71U] is lower in “yeast fitness (ln)” value: -0.309 for the first, -0.354 for the second.

Compared with ACUCCAUUGGCGUAAUGGUAACGCGUCUCCCUCCUAAGGAGAAGACUGCGGGUUCGAGUCCCGUACGGGUUG [G1A U2C G6A A69G A70U C71U], ACUCCAUUGGCGUAAUGGUAACGCGUCUCCCUCCUAAGGAGACGAUUGCGGGUUCGAGUCCCGUAUGGGGCG [G1A U2C G6A A43C C46U C66U A69G A70G] is higher in “yeast fitness (ln)” value: -0.281 for the first, -0.232 for the second.

Going from ACUCCAUUGGCGUAAUGGUAACGCGUCUCCCUCCUAAGGAGACGAUUGCGGGUUCGAGUCCCGUAUGGGUCG [G1A U2C G6A A43C C46U C66U A69G A70U] to ACUCCAUUGGCGUAAUGGUAACGCGUCUCCCUCCUAAGGAGACGACUGCGGGUUCGAGUCCCGUACGGAUCG [G1A U2C G6A A43C A70U], the “yeast fitness (ln)” value falls from -0.0607 to -0.113.
